# Source: PubChem BioAssay (several laboratories)
# Wee1 degr inh: inhibitors of human Wee1 degradation; P30291; HeLa Luc-Wee1K328M stability, luciferase luminescence; 100% = proteasome inhibitor MG132 effect; reporter increase, % at 5 µM; 1.2% of 220,000 active; AID 1321;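 active = activation above the mean of all tested compounds plus 3 SD, set per screening run, cut at about 8.8% in these data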;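 also: cells exposed to compound for 20 h before luminescence read; 0% = DMSO alone and 100% = MG132 at 30 µM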
# FXIa inh: inhibitors of human coagulation factor XIa | 0.14% of 220,000 active | purified FXIa, Boc-Glu-Ala-Arg-AMC fluorogenic substrate | inhibition, % at 5 µM | AID 798 | P03951;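 active = inhibition of at least 40%; inactive = inhibition below 40%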;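 also: fluorescence of freed AMC excited at 355 nm; 0% = enzyme without compound and 100% = no enzyme blank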
# FXIIa inh 1536: blocks human coagulation factor XIIa protease activity. purified FXIIa, Boc-QGR-AMC fluorogenic substrate, 2 h. P00748. inhibition, % at 5 µM. 0.3% of 220,000 active; in the data active = inhibition above about 40%;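 also: 0% = enzyme with no compound and 100% = blank without enzyme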
# Target sequence (P00748 20-372 limits assumed): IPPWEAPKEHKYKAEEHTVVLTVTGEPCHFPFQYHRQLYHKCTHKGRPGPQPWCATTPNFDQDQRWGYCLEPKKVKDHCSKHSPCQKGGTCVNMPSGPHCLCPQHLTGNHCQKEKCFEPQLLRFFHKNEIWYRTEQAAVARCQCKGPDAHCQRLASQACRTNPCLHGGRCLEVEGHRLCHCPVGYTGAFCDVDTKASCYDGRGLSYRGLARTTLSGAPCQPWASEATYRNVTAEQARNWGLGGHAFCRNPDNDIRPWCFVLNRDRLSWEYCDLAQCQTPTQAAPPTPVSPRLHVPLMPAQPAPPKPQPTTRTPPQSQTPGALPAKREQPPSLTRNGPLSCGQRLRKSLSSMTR
# Target sequence (P00748 373-615 limits assumed): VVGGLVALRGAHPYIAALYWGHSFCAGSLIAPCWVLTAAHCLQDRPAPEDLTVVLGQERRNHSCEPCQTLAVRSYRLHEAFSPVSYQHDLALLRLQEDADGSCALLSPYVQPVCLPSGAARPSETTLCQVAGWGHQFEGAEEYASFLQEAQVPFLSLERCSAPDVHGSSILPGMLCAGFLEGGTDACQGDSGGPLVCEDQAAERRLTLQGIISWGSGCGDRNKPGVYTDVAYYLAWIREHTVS
# hK5 inh: blocks human kallikrein 5 protease activity; Q9Y337; 0.59% of 210,000 active; AID 873; recombinant hK5, fluorogenic AMC substrate cleavage; inhibition, % at 5 µM;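 active = inhibition of 40% or more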;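 also: 0% = enzyme controls without compound and 100% = no-enzyme blanks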
# Thrombin inh: blocks human thrombin protease activity | inhibition, % at 5 µM | AID 1046 | alpha-thrombin, Boc-VPR-AMC fluorogenic substrate cleavage | 0.26% of 220,000 active;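 active = inhibition at or above 40%; inactive = inhibition below 40%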;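 also: 0% = enzyme with no compound and 100% = wells without enzyme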
#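 Assay system: human alpha-thrombin enzyme. Reagent: Boc-VPR-AMC substrate, 15 µM final. Compound dosing: one concentration per compound, 5 µM, with 0.2% DMSO. Incubation: room-temperature reaction. Technique: AMC fluorescence, 355/460 nm. Measure: % inhibition relative to enzyme controls and enzyme-free blanks.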
# Numbers without * were called inactive; / = no result shown; ! = a repeat was not active. Most compounds without a hit are left out; they make up all but 2.2% or so of the library.
SMILES,Wee1 degr inh,FXIa inh,FXIIa inh 1536,hK5 inh,Thrombin inh
O=C(CN(Cc1ccco1)C(=O)CNS(=O)(=O)c1ccccc1)NCc1ccccc1,-1,5,8,-18,-16
Fc1ccccc1NC(=S)N1CCN(c2ccccn2)CC1,3,7,7,-20,-5
COc1ccc(C(=O)n2ccc(C)n2)cc1Br,-3,7,19,70*,7
CCC(C)(C)n1nnnc1C(c1cc2ccc(OC)cc2[nH]c1=O)N1CCN(C2CCCCC2)CC1 (stereo not given),-2,7,-3,57*,31
CC(=O)OC[C@H]1O[C@H](C/C=N/OC[C@@H](O)[C@H]2O[C@@H]3OC(C)(C)O[C@@H]3[C@H]2O)C=C[C@@H]1OC(C)=O,0,15,18,6,0
CCS(=O)(=O)N1Cc2ccccc2CC1C(=O)Nc1nnc(SCc2ccc(F)cc2)s1 (stereo not given),9.1*,7,14,-13,-4
CCn1cc(C(=O)NCC2CCCO2)c(=O)c2cc(S(=O)(=O)N3CCCCCC3)ccc21 (stereo not given),2,-1,14,-9,-8
Cc1ccc(C(C)C)c(OCc2nc(-c3nonc3N)no2)c1,-1,-1,22,54*,10
O=C1c2ccccc2C(=O)N1CCc1nc2ccccc2c(=O)n1Cc1ccco1,-2,2,29,57*,11
COc1ccccc1N(CC(=O)NC(C)C)S(=O)(=O)c1cccs1,2,-12,6,27,32
COc1ccc2[nH]c(-c3ccccc3)cc2c1,3,2,3,-3,-5
CCOC(=O)C(C)On1c(-c2ccccc2)nc2ccc([N+](=O)[O-])cc21 (stereo not given),1,0,7,-3,-7
CC(C)OC(=O)CCCCCN1C(=O)CSC1=S,9.0*,2,17,-3,-3
O=C(Nc1nc(-c2cccs2)cs1)c1ccc(Cl)cc1,-1,43*,14,6,75*
CCCn1c(=N)n(CC(=O)c2cccs2)c2ccccc21,-2,5,17,7,8
COc1cccc(CNc2ccc([N+](=O)[O-])cc2Cl)c1O,8,-4,3,-2,-16
Cc1cccc(N(C(=O)C(F)(F)F)C(C(=O)NC2CCCCC2)c2cccs2)c1 (stereo not given),3,3,12,-1,-4
CNC(=O)C12N=CNN=C1N(C)C(=O)N2C (stereo not given),5,-3,7,-1,3
Cc1cccc(Oc2nc3ccccn3c(=O)c2/C=C(\C#N)C(=O)NC2CCS(=O)(=O)C2)c1 (stereo not given),10*,6,9,-11,-7
Cc1ccc(C(=O)n2nc(-c3cccnc3)nc2N)cc1,0,48*,94*,74*,82*
CC(C)CNS(=O)(=O)c1ccc(OCC(=O)Nc2ccc(F)cc2F)cc1,9.0*,12,21,-5,1
CN(C)/C=C/C(=O)c1ccc(F)cc1F,-1,8,6,5,-2
O=C(COc1ccc([N+](=O)[O-])cc1)Nc1ccccc1N1CCCC1,1,1,10,/,-2
CCOc1ccc(-c2ccc(SCC)nn2)cc1,9.0*,3,9,0,-5
COC(=O)c1[nH]c2cc(OC)ccc2c1NC(=O)CCN1CCCCC1,1,45*,28,31,14
SMILES,Wee1 degr inh,FXIa inh,FXIIa inh 1536,hK5 inh,Thrombin inh
COc1ccc2nc(C)cc(Sc3nc4ccccc4s3)c2c1,-2,1,7,-2,-7
COc1ccc(COc2cc(-c3cccc(OC)c3)nc3ccc(N)cc23)cc1,9.5*,23,17,-24,4
COc1ccc(CNC(=O)C/C(C)=N/NC(=O)COc2ccccc2)cc1,-2,3,10,0,-6
O=C(COC(=O)CCOc1ccccc1)Nc1ccc(Cl)cn1,-1,-11,0,-28,48*
CCC(C)(C)NC(=O)C(c1ccncc1)N(Cc1cccs1)C(=O)Cn1nnc2ccccc21 (stereo not given),-1,-2,-9,-23,-6
N#Cc1c2c(c(NCc3ccco3)n3c1nc1ccccc13)CCC2,-2,16,23,-31,-4
O=C(CCc1ccccc1)Nc1ccc(Cl)cn1,5,3,12,-2,-1
O=C1CC(SCc2nc3ccccc3[nH]2)C(=O)N1c1ccc(F)cc1 (stereo not given),0,-11,6,54*,25
OC(CNc1ccccc1)COc1ccc(OCC(O)CNc2ccccc2)cc1 (stereo not given),-2,2,14,58*,0
Oc1cc(-c2ccccc2)c2ccccc2c1,1,2,5,-18,-9
Nc1cc(-c2ccccc2)ccc1O,10*!,-4,-2,-23,-2
